≈ marks a conversion by molar mass, not a printed value.
Key:
Type in all cases: functional
[1] = system: Mycobacterium tuberculosis; assay: Antimicrobial activity against Mycobacterium tuberculosis H37Rv ATCC 27294 harboring pFCA-lux AB gene measured under aerobic condition after 8 days by luminescence analysis; settings: H37Rv ATCC 27294, 192 h
In short: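 MABA: replicating M. tb H37Rv exposed to compound aerobically for 8 days. […] Mean of at least two independent determinations ± SD.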

[2] = system: Mycobacterium tuberculosis; assay: Antimicrobial activity against Mycobacterium tuberculosis H37Rv ATCC 27294 harboring pFCA-lux AB gene measured under anaerobic condition after 11 days by luminescence analysis; settings: H37Rv ATCC 27294, 264 h
In short: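 LORA: luminescence-based low-oxygen-recovery assay on nonreplicating M. tb, 11-day anaerobic exposure. MIC is the mean of at least two independent determinations ± SD.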

[3] = system: Mycobacterium tuberculosis; assay: Ratio of MIC for PA-824 to compound MIC for Mycobacterium tuberculosis H37Rv ATCC 27294 harboring pFCA-lux AB gene measured under aerobic condition after 8 days by luminescence analysis

Q: How did the MIC [1] turn out when `O=C(N[C@@H]1COc2nc([N+](=O)[O-])cn2C1)c1ccccc1OC(F)(F)F` was run?
A: The MIC was 27 µM (≈ 10.1 µg/mL).

Q: What about the MIC [2] of the same molecule?
A: The MIC was greater than 64 µM.

Q: How did the MIC [1] turn out when `O=C(N[C@@H]1COc2nc([N+](=O)[O-])cn2C1)c1cccc(OC(F)(F)F)c1` was run?
A: Its MIC is 4.9 µM (≈ 1.82 µg/mL).

Q: What about the MIC [2] of the same molecule?
A: Its MIC is greater than 64 µM.

Q: With `CN(C(=O)c1ccccc1OC(F)(F)F)[C@@H]1COc2nc([N+](=O)[O-])cn2C1` as the molecule, how does the MIC [1] read?
A: Its MIC is 45 µM (≈ 17.4 µg/mL).

Q: What about the MIC [2] of the same molecule?
A: Its MIC is greater than 64 µM.

Q: Which results are given for `O=C(Nc1ccc(-c2ccc(C(F)(F)F)nc2)cc1)N[C@@H]1COc2nc([N+](=O)[O-])cn2C1`?
A: MIC [1]: 0.17 µM (≈ 0.0762 µg/mL); MIC [2]: 17 µM (≈ 7.62 µg/mL)

Q: With `O=C(Nc1ccc(-c2ccc(F)nc2)cc1)N[C@@H]1COc2nc([N+](=O)[O-])cn2C1` as the molecule, how does the MIC [1] read?
A: Its MIC is 0.24 µM (≈ 0.0956 µg/mL).

Q: And the MIC [2]?
A: Its MIC is 11 µM (≈ 4.38 µg/mL).

Q: For `O=C(Nc1ccc(-c2ccnc(C(F)(F)F)c2)cc1)N[C@@H]1COc2nc([N+](=O)[O-])cn2C1`, which MIC [1] is on record?
A: Its MIC is 0.36 µM (≈ 0.161 µg/mL).

Q: What about the MIC [2] of the same molecule?
A: The MIC was 13 µM (≈ 5.83 µg/mL).

Q: For `O=C(NCc1ccc(-c2ccc(C(F)(F)F)cc2)cc1)N[C@@H]1COc2nc([N+](=O)[O-])cn2C1`, which MIC [1] is on record?
A: The MIC was 0.32 µM (≈ 0.148 µg/mL).

Q: What about the MIC [2] of the same molecule?
A: The MIC was greater than 32 µM.

Q: How did the MIC [1] turn out when `O=C(NCc1ccc(-c2ccc(F)cc2)cc1)N[C@@H]1COc2nc([N+](=O)[O-])cn2C1` was run?
A: The MIC was 0.11 µM (≈ 0.0453 µg/mL).

Q: What about the MIC [2] of the same molecule?
A: Its MIC is 26 µM (≈ 10.7 µg/mL).

Q: `O=C(Nc1ccc(OC(F)(F)F)cc1)O[C@@H]1COc2nc([N+](=O)[O-])cn2C1` was tested. Which MIC [1] did it give?
A: The MIC was 0.12 µM (≈ 0.0466 µg/mL).

Q: And the MIC [2]?
A: Its MIC is 2.7 µM (≈ 1.05 µg/mL).

Q: What about the Ratio [3] of the same molecule?
A: The Ratio was 4.

Q: For `O=[N+]([O-])c1cn2c(n1)OC[C@@H](OCc1ccccc1OC(F)(F)F)C2`, which MIC [1] is on record?
A: Its MIC is 1.8 µM (≈ 0.647 µg/mL).

Q: What about the MIC [2] of the same molecule?
A: Its MIC is 8.6 µM (≈ 3.09 µg/mL).

Q: `O=[N+]([O-])c1cn2c(n1)OC[C@@H](OCc1cccc(OC(F)(F)F)c1)C2` was tested. Which MIC [1] did it give?
A: The MIC was 0.36 µM (≈ 0.129 µg/mL).

Q: What about the MIC [2] of the same molecule?
A: Its MIC is 2.1 µM (≈ 0.754 µg/mL).

Q: Which results are given for `O=[N+]([O-])c1cn2c(n1)OC[C@@H](OCc1ccc(OC(F)(F)F)cc1)C2` [PRETOMANID]?
A: MIC [1]: 0.5 µM (≈ 0.18 µg/mL); MIC [2]: 2.6 µM (≈ 0.934 µg/mL)
